ChEMBL document CHEMBL4477200, “Design, Synthesis, and Preclinical Evaluation of 4-Substituted-5-methyl-furo[2,3-d]pyrimidines as Microtubule Targeting Agents That Are Effective against Multidrug Resistant Cancer Cells” (J Med Chem, 2016)
Activity calls are given as the source filed them. No cut-off for these calls is given here.

Assays:
SK-OV-3 [1] = assay: Antiproliferative activity against multidrug resistant human SKOV3 cells expressing MDR1-M6/6 after 48 hrs by SRB assay; format: functional, cell-based; details: SK-OV-3, 48 h
Procedure, shortened: (§1)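 SRB assay; IC50 is the mean of three independent experiments, each run in triplicate. Cells were kept at 37 °C under 5% CO2. HeLa and SK-OV-3 lines (parental and MDR1-M6/6) were grown in Basal Medium Eagle with 10% FBS, 1% GlutaMAX and 50 µg/mL gentamycin. HeLa WTβIII was grown in DMEM with 10% FBS.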

HeLa [2] = assay: Cell cycle arrest in human HeLa cells assessed as accumulation at G2/M phase at 5 times IC50 after 18 hrs by flow cytometry (reference value: 17.11 +/- 1.09%); format: functional
Tubulin (Homo sapiens) = Tubulin (Homo sapiens) (UniProt P68371+Q9H4B7+P0DPH7+P68366+Q13509+Q71U36+P04350+Q3ZCM7+P07437+P68363+Q9BQE3+Q6PEY2+Q13885+Q9BVA1+Q9BUF5); assay: Induction of microtubule disruption in human HeLa cells assessed as multipolarization of spindle at 5 times IC50 incubated for 18 hrs by indirect immunofluorescence analysis relative to vehicle-treated control; format: cell-based
Procedure, shortened: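 Mitotic spindles and microtubules were imaged by indirect immunofluorescence with a β-tubulin antibody and compared with vehicle-treated cells.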

HeLa [3] = assay: Antiproliferative activity against human HeLa cells after 48 hrs by SRB assay; format: functional, cell-based; procedure, shortened: as §1
HeLa [4] = assay: Antiproliferative activity against multidrug resistant human HeLa cells expressing wild type beta3 tubulin after 48 hrs by SRB assay; format: functional, cell-based; procedure, shortened: as §1
HeLa [5] = assay: Relative ratio of IC50 for human HeLa cells expressing wild type beta3 tubulin to IC50 for human HeLa cells; format: functional
SK-OV-3 [6] = assay: Relative ratio of IC50 for human SKOV3 cells expressing MDR1-M6/6 to IC50 for human SKOV3 cells; format: functional
Procedure, shortened: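 Rr is the IC50 in Pgp-expressing SK-OV-3 MDR1-M6/6 cells divided by the IC50 in parental SK-OV-3 cells. Both IC50s come from the SRB assay, averaging three independent experiments run in triplicate.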

[7] = system: Tubulin (Rattus norvegicus); assay: Induction of microtubule depolymerization in rat A10 cells at 2 times EC50 incubated for 18 hrs by indirect immunofluorescence analysis
SK-OV-3 [8] = assay: Cytotoxicity against human SKOV3 cells assessed as growth inhibition after 48 hrs by SRB assay; format: functional, cell-based; details: SK-OV-3, 48 h; procedure, shortened: as §1
Tubulin (Bos taurus) [9] = target: T1, Tubulin (Bos taurus) (UniProt Q6B856+Q862L2+Q862F3); assay: Inhibition of [3H]colchicine binding to tubulin in bovine brain homogenate at 5 uM incubated for 10 mins by DEAE-cellulose filter assay; format: tissue-based
Tubulin = Tubulin (Bos taurus, UniProt Q6B856+Q862L2+Q862F3); assay: Inhibition of tubulin assembly in bovine brain […] assessed as reduction in turbidity increase preincubated for 15 mins followed by GTP addition measured for 20 mins by spectrophotometric analysis
Procedure, shortened: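 Purified bovine brain tubulin, 1.0 mg/mL (10 µM), was preincubated 15 min at 30 °C in 0.8 M monosodium glutamate (pH 6.6) with compound and 4% DMSO. Mixtures were chilled and 0.4 mM GTP added. Turbidity was followed for 20 min at 30 °C. IC50 is the concentration halving the turbidity increase, interpolated between tested concentrations.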

Tubulin (Bos taurus) [10] = target: T1, Tubulin (Bos taurus); assay: Displacement of [3H]colchicine from tubulin in bovine brain homogenate at 1 uM incubated for 10 mins by DEAE-cellulose filter assay; format: tissue-based
MDA-MB-435 = assay: Antitumor activity against human MDA-MB-435 cells xenografted in nude mouse assessed as tumor growth inhibition at 20 mg/kg, ip dosed on days 0 , 2, 4, 6, 8 and 11 relative to control

`CCc1ccc(N(C)c2ncnc3occ(C)c23)cc1` was tested, and the IC50 (SK-OV-3 [1]) was 0.162 µM, the Activity (HeLa [2]) was 76.19% and the Activity (Tubulin (Homo sapiens)) was “Active”. The IC50 (HeLa [3]) was 0.12 µM, the IC50 (HeLa [4]) was 0.159 µM and the “Ratio IC50” value (HeLa [5]) was 1.3. For the same molecule, the “Ratio IC50” value (SK-OV-3 [6]) was 1, the Activity [7] was “Active” and the IC50 (SK-OV-3 [8]) was 0.156 µM.

In the case of `CSc1ccc(N(C)c2ncnc3occ(C)c23)cc1`, the inhibition (Tubulin (Bos taurus) [9]) is reported as 94%, the IC50 (SK-OV-3 [1]) is reported as 0.0321 µM and the Activity (HeLa [2]) is reported as 64.09%. For the same molecule, the IC50 (Tubulin) was 1.2 µM, the Activity (Tubulin (Homo sapiens)) was “Active” and the IC50 (HeLa [3]) was 0.0157 µM. For the same molecule, the IC50 (HeLa [4]) was 0.0149 µM, the “Ratio IC50” value (HeLa [5]) was 0.9 and the “Ratio IC50” value (SK-OV-3 [6]) was 1.7. The Activity [7] was “Active”, the IC50 (SK-OV-3 [8]) was 0.0186 µM and the inhibition (Tubulin (Bos taurus) [10]) was 79%.

In the case of `COc1ccc(N(c2ncnc3occ(C)c23)C(C)C)cc1`, the inhibition (Tubulin (Bos taurus) [9]) is reported as 47% and the IC50 (Tubulin) is reported as 3 µM.

`CCCCN(c1ccc(OC)cc1)c1ncnc2occ(C)c12` was tested, and the inhibition (Tubulin (Bos taurus) [9]) was 87%, the IC50 (SK-OV-3 [1]) was 0.2 µM and the Activity (HeLa [2]) was 64.96%. For the same molecule, the IC50 (Tubulin) was 1.3 µM, the Activity (Tubulin (Homo sapiens)) was “Active” and the IC50 (HeLa [3]) was 0.111 µM. The IC50 (HeLa [4]) was 0.116 µM, the “Ratio IC50” value (HeLa [5]) was 1 and the “Ratio IC50” value (SK-OV-3 [6]) was 1.4. The Activity [7] was “Active”, the IC50 (SK-OV-3 [8]) was 0.148 µM and the inhibition (Tubulin (Bos taurus) [10]) was 61%.

With `CC(=O)O[C@H]1C(=O)[C@@]2(C)[C@H]([C@H](OC(=O)c3ccccc3)[C@]3(O)C[C@H](OC(=O)[C@H](O)[C@@H](NC(=O)c4ccccc4)c4ccccc4)C(C)=C1C3(C)C)[C@]1(OC(C)=O)CO[C@@H]1C[C@@H]2O` the TGI (MDA-MB-435) was “Active”.

Molecule `CCCN(c1ccc(OC)cc1)c1ncnc2occ(C)c12` has an inhibition (Tubulin (Bos taurus) [9]) of 92%, an IC50 (SK-OV-3 [1]) of 0.071 µM and an Activity (HeLa [2]) of 89.25%. The IC50 (Tubulin) was 1.1 µM, the Activity (Tubulin (Homo sapiens)) was “Active” and the IC50 (HeLa [3]) was 0.0338 µM. The IC50 (HeLa [4]) was 0.0353 µM, the “Ratio IC50” value (HeLa [5]) was 1 and the “Ratio IC50” value (SK-OV-3 [6]) was 1.8. The Activity [7] was “Active”, the IC50 (SK-OV-3 [8]) was 0.0403 µM and the inhibition (Tubulin (Bos taurus) [10]) was 75%.

For `COc1ccc(/C=C\c2cc(OC)c(OC)c(OC)c2)cc1O` [COMBRETASTATIN A4], the Activity (HeLa [2]) was 67.58%.

Molecule `CCN(c1ccc(OC)cc1)c1ncnc2occ(C)c12` has an inhibition (Tubulin (Bos taurus) [9]) of 95%, an IC50 (SK-OV-3 [1]) of 0.0183 µM and an Activity (HeLa [2]) of 63.76%. The IC50 (Tubulin) was 0.97 µM, the Activity (Tubulin (Homo sapiens)) was “Active” and the IC50 (HeLa [3]) was 0.0158 µM. For the same molecule, the IC50 (HeLa [4]) was 0.0146 µM, the “Ratio IC50” value (HeLa [5]) was 0.9 and the “Ratio IC50” value (SK-OV-3 [6]) was 1.3. For the same molecule, the Activity [7] was “Active”, the IC50 (SK-OV-3 [8]) was 0.0145 µM and the inhibition (Tubulin (Bos taurus) [10]) was 84%.
